The values below come from ChEMBL document CHEMBL4406822, “Neuroactive Steroid N-Methyl-d-aspartate Receptor Positive Allosteric Modulators: Synthesis, SAR, and Pharmacological Activity” (J Med Chem, 2019).

Series [1] concerns the target T1, Glutamate NMDA receptor; GRIN1/GRIN2B (Homo sapiens, UniProt Q05586+Q13224). Kind of series: Positive allosteric modulation of recombinant human GluN1/GluN2B receptor stably expressed in HEK293 cells assessed as increase in glycine/L-glutamate-induced channel current at -70 mV holding potential by IonWork whole cell patch clamp method relative to control. Background: The patch-clamp technique gives a direct electrical read-out from membranes.

In series [2] the target is T1, Glutamate NMDA receptor; GRIN1/GRIN2B. Kind of series: Positive allosteric modulation of recombinant human GluN1/GluN2B receptor stably expressed in HEK293 cells assessed as increase in glycine/L-glutamate-induced channel current at -70 mV holding potential by IonWork […] method. The format is cell-based. A digest of the protocol:
(§1)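 Stable HEK293 lines expressing GluN1/GluN2A or GluN1/GluN2B, measured by automated whole-cell patch clamp (Ionworks Barracuda). Cells were held at -70 mV and stepped to -45 mV during agonist application (EC20 L-glutamate plus 50 µM glycine). The test article was first pre-applied alone for 5 min, then co-applied with agonist to record potentiation. Concentration-response percent potentiation gave EC50 and Emax.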
(In general: In two-electrode clamp one electrode senses voltage and the other passes current.)

Series [3] has as its system Hippocampus. Kind of series: Induction of synaptic plasticity in postnatal 60 to 90 day rat brain hippocampal slice assessed as change in theta burst stimulaiton-induced field potential potentiation at 1 uM treated 20 mins prior to theta burst stimulation by electrophysiological method. The format is functional, tissue-based.
Series [4] is described as follows: Stability in human liver microsomes. The format is ADME, Microsome. As to conditions: read-out: Stability. A general note: Liver microsomes are a subcellular fraction often used to study metabolism.
The target of series [5] is T2, Glutamate NMDA receptor; GRIN1/GRIN2A (Homo sapiens, UniProt Q05586+Q12879). Kind of series: Positive allosteric modulation of recombinant human GluN1/GluN2A receptor stably expressed in HEK293 cells assessed as increase in glycine/L-glutamate-induced channel current at -70 mV holding potential by IonWork […] method relative to control. The format is cell-based. The method, boiled down:
as §1

Series [6] addresses T2, Glutamate NMDA receptor; GRIN1/GRIN2A. Kind of series: Positive allosteric modulation of recombinant human GluN1/GluN2A receptor stably expressed in HEK293 cells assessed as increase in glycine/L-glutamate-induced channel current at -70 mV holding potential by IonWork […] method. The format is cell-based. The method, boiled down: as §1
Series [7] is described as follows: Stability in rat liver microsomes. The format is ADME, Microsome. As to conditions: read-out: Stability.
In series [8] the test system is Hippocampus. Kind of series: Induction of synaptic plasticity in postnatal 120 to 150 day rat brain hippocampal slice assessed as stimulation of theta burst stimulaiton-induced field potential potentiation at 1 uM treated 20 mins prior to theta burst stimulation and measured after 60 mins by electrophysiological method. The format is functional, tissue-based.
Series [9] in a line: Half life in rat. The format is ADME. As to conditions: in vivo.
Series [10] in a line: Ratio of drug level in Sprague-Dawley rat brain to plasma at 10 mg/kg, ip measured after 1 hr. The format is ADME, organism-based. As to conditions: brain and plasma, read-out: BPR.
Series [11] in a line: Oral bioavailability in rat. The format is ADME, organism-based. As to conditions: in vivo.
A short description of series [12]: Clearance in iv dosed rat. The format is ADME, organism-based. As to conditions: in vivo.
Series [13] concerns the target T1, Glutamate NMDA receptor; GRIN1/GRIN2B. Kind of series: Potency index, ratio of 24(S)-hydroxycholesterol EC50 to test compound EC50 for positive allosteric modulation of recombinant human GluN1/GluN2B receptor stably expressed in HEK293 cells. The format is cell-based.
Series [14] has as its target T2, Glutamate NMDA receptor; GRIN1/GRIN2A. Kind of series: Potency index, ratio of 24(S)-hydroxycholesterol EC50 to test compound EC50 for positive allosteric modulation of recombinant human GluN1/GluN2A receptor stably expressed in HEK293 cells. The format is cell-based.
A short description of series [15]: Volume of distribution at steady state in rat. The format is ADME. As to conditions: in vivo, read-out: Vdss.
For series [16], the target named is T2, Glutamate NMDA receptor; GRIN1/GRIN2A. Kind of series: Positive allosteric modulation of recombinant human GluN1/GluN2A receptor expressed in Xenopus laevis oocytes assessed as increase in glycine/L-glutamate-induced channel current at -80 mV holding potential by two-electrode voltage clamp method relative to control. The format is cell-based.
The species entered for another series is Canis lupus familiaris. Kind of series: Positive allosteric modulation of recombinant dog GluN1/GluN2A receptor expressed in Xenopus laevis oocytes assessed as increase in glycine/L-glutamate-induced channel current at -80 mV holding potential by two-electrode voltage clamp method relative to control. The format is cell-based.
Series [17] has as its target T2, Glutamate NMDA receptor; GRIN1/GRIN2A. Kind of series: Positive allosteric modulation of recombinant human GluN1/GluN2A receptor expressed in Xenopus laevis oocytes assessed as increase in glycine/L-glutamate-induced channel current at -80 mV holding potential by two-electrode voltage clamp method. The format is cell-based.
A short description of series [18]: Positive allosteric modulation of recombinant dog GluN1/GluN2A receptor expressed in Xenopus laevis oocytes assessed as increase in glycine/L-glutamate-induced channel current at -80 mV holding potential by two-electrode voltage clamp method. The format is cell-based. As to conditions: Canis lupus familiaris.
For series [19], the target named is Glutamate NMDA receptor; Grin1/Grin2a (Rattus norvegicus) (UniProt P35439+Q00959). Kind of series: Positive allosteric modulation of recombinant rat GluN1/GluN2A receptor expressed in Xenopus laevis oocytes assessed as increase in glycine/L-glutamate-induced channel current at -80 mV holding potential by two-electrode voltage clamp method relative to control. The format is cell-based.

Series [20] deals with Glutamate NMDA receptor; Grin1/Grin2a (Rattus norvegicus, UniProt P35439+Q00959). Kind of series: Positive allosteric modulation of recombinant rat GluN1/GluN2A receptor expressed in Xenopus laevis oocytes assessed as increase in glycine/L-glutamate-induced channel current at -80 mV holding potential by two-electrode voltage clamp method. The format is cell-based.
The test system of series [21] is Rattus norvegicus. Kind of series: Improvement in social recognition in 20 to 21 months old Wistar Han rat model of aged-induced memory deficit assessed as reduction in time spent with familiar juvenile at 1 mg/kg, ip administered 4 hrs prior to training trial and measured after 30 mins. The format is functional, organism-based.
The test system of series [22] is Rattus norvegicus. Kind of series: Improvement in social recognition in 20 to 21 months old Wistar Han rat model of aged-induced memory deficit assessed as reduction in time spent with familiar juvenile at 3 mg/kg, ip administered 4 hrs prior to training trial and measured after 30 mins. The format is functional, organism-based.
Series [23] in a line: Drug uptake in 20 to 21 months old Wistar Han rat model of aged-induced memory deficit brain at 1 mg/kg, ip measured after 4 hrs. The format is ADME, organism-based. As to conditions: read-out: Drug uptake.
Series [24] in a line: Drug uptake in 20 to 21 months old Wistar Han rat model of aged-induced memory deficit brain at 3 mg/kg, ip measured after 4 hrs. The format is ADME, organism-based. As to conditions: read-out: Drug uptake.
The nature of series [25]: Ratio of drug level in Sprague-Dawley rat brain to plasma at 2.5 mg/kg, iv measured after 1 hr. The format is ADME, organism-based. As to conditions: brain and plasma, read-out: BPR.
Series [26] relates to Rattus norvegicus. Kind of series: Improvement in social recognition in 20 to 21 months old Wistar Han rat model of aged-induced memory deficit assessed as reduction in time spent with familiar juvenile at 10 mg/kg, ip administered 4 hrs prior to training trial and measured after 30 mins. The format is functional, organism-based.
A short description of series [27]: Drug uptake in 20 to 21 months old Wistar Han rat model of aged-induced memory deficit brain at 10 mg/kg, ip measured after 4 hrs. The format is ADME, organism-based. As to conditions: read-out: Drug uptake.

Usually Emax stands for the size of the effect at its maximum, as opposed to the concentration needed. By EC50 is commonly meant the midpoint of the concentration-response curve. For orientation: half-life means how long it takes for the measured level to halve. A higher half-life goes with slow decline. As a reminder, the bioavailability is the share of a dose that reaches the circulation, judged against a reference dose that is usually intravenous. The low end stands for little systemic uptake, the high end for much systemic uptake. As usually defined, the clearance is the volume of plasma or blood freed of the substance per unit of time.

Structures are written as SMILES. The source made the active and inactive calls. No cut-off for these calls is given here.

As to `C[C@H](CCC(C)(C)O)[C@H]1CC[C@H]2[C@@H]3CC=C4C[C@@H](O)CC[C@]4(C)[C@H]3CC[C@]12C`, the Emax was 140% in series [1] and 110% in [5]. In addition, the concentration giving a half-maximal response (EC50) in [2] is 410 nM; in series [6] it was 180 nM. For the same compound, the outcome with Hippocampus [3] was inactive. The microsomal CLint in [4] was 10 µL/min/mg; in [7] it was 30 µL/min/mg. Moreover, the outcome in the series on Hippocampus [8] was Active.

For `CC(C)[C@@H](O)CC[C@@H](C)[C@H]1CC[C@H]2[C@@H]3CC=C4C[C@@](C)(O)CC[C@]4(C)[C@H]3CC[C@]12C`, in [9], the half-life was 1.6 h. Also, the Emax in [1] came out at 230%; in series [5] it was 200%. Also, in series [10], the Kp at 1 h worked out at 1.3. In series [11], this compound displayed a bioavailability of 15%. For the same compound, the results for the EC50 in series [2] and in series [6] were 13 nM and 33 nM, respectively. The compound further gave a clearance in series [12] of 51.7 mL/min/kg. Besides, the microsomal CLint was below 10 µL/min/mg in series [4] and 28 µL/min/mg in series [7]. In addition, the Ratio EC50 in [13] was above 10; in series [14], 4. Also, in [15], the Vd was 3.7 L/kg.

As to `CC(C)[C@@H](O)CC[C@@H](C)[C@H]1CC[C@H]2[C@@H]3CC=C4C[C@@H](O)CC[C@]4(C)[C@H]3CC[C@]12C`, in series [9], the half-life is 0.54 h. Also, the Emax in [1] worked out at 150%; in [16], 73%; in [5], 210%; in the series filed under Canis lupus familiaris, 130%; in series [19], 180%. Further, in series [11], the bioavailability worked out at 9%. Also, the EC50 amounted to 530 nM in series [2]; 150 nM in [6]; 300 nM in [17]; 650 nM in series [18]; 650 nM in series [20]. For the same compound, the clearance in series [12] was 98.3 mL/min/kg. Besides, the microsomal CLint in series [4] was 10 µL/min/mg; in series [7], 52 µL/min/mg. Also, in [15], the Vd was 2.5 L/kg.

Turning to `C[C@H](CCC(C)(C)O)[C@H]1CC[C@H]2[C@@H]3CC=C4C[C@@](C)(O)CC[C@]4(C)[C@H]3CC[C@]12C`, the Emax was 92% in series [1] and 220% in series [5]. This compound also showed a bioavailability in series [11] of 28%. Moreover, the result in the series with Rattus norvegicus [21], with Hippocampus [8] and in the series on Rattus norvegicus [26] was Active. The concentration for a half-maximal effect (EC50) in series [2] stood at 38 nM; in [6] it was 480 nM. In series [12], this compound gave a clearance of 18.3 mL/min/kg. Moreover, the microsomal CLint is 13 µL/min/mg in [4] and 35 µL/min/mg in series [7]. Further, the outcome in the series on Rattus norvegicus [22] was inactive. In addition, the concentration at 4 h in series [23] came to 400 nM; in [24] it was 900 nM; in series [27], 3700 nM. In addition, the Kp at 1 h in series [25] turned out to be 0.6. For the same compound, the Vd in [15] was found to be 0.65 L/kg.
